Reference: ChEMBL document CHEMBL4229489, “Synthesis and evaluation of camphor and cytisine-based cyanopyrrolidines as DPP-IV inhibitors for the treatment of type 2 diabetes mellitus” (Bioorg Med Chem, 2018)
Calls of active or inactive are those of the source. The rule behind the calls is not given here.

Experiments:
Mus musculus = assay: Hypoglycemic activity in albino CD-1 mouse assessed as reduction in blood glucose level at 10 mg/kg, po pretreated for 0.5 hrs followed by glucose challenge and measured after 30 to 90 mins by OGTT; type: functional, organism-based
Method in brief: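 Male CD-1 albino mice, 25–35 g, randomized by weight into groups of 5, fasted 12 h. Compounds mixed with a few drops of Tween 80 or DMSO, dissolved in distilled water, given orally at 10 mg/kg 0.5 h before an oral glucose load (2.5 g/kg). Controls got vehicle only. Blood glucose read by glucometer at 0, 30, 60, 90 min. Mean ± SD, n = 5.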

Dipeptidyl peptidase 4 = Dipeptidyl peptidase 4 (Homo sapiens, UniProt P27487); assay: Inhibition of recombinant human DPP4 using H-Gly-Pro-AMC as substrate measured after 10 mins
Dipeptidyl peptidase 4, sequence (P27487 whole entry): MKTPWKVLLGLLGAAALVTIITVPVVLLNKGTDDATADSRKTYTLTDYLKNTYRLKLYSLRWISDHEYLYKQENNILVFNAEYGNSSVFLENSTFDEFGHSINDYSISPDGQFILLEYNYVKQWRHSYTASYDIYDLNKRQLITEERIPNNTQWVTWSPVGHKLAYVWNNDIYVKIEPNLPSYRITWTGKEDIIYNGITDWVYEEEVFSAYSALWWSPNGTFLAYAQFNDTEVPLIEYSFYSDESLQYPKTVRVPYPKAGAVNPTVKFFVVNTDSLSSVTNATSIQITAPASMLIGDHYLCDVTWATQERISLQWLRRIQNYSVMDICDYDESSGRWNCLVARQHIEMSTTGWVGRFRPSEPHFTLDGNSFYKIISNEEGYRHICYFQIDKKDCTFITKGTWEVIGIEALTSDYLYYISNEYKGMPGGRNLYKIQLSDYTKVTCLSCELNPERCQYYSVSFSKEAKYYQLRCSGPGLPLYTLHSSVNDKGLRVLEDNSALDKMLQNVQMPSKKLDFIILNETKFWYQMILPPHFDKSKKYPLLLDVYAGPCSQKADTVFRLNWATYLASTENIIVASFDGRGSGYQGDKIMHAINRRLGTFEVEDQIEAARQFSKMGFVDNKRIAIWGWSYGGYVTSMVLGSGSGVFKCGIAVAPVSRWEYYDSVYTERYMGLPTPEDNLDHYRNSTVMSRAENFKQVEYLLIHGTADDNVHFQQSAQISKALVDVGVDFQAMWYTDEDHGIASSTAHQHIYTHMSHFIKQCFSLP

CC1(C)[C@H]2CC[C@]1(C)[C@@H](NCC(=O)N1CCC[C@H]1C#N)C2
Activity (Mus musculus): Active

N#C[C@@H]1CCCN1C(=O)CN1C[C@H]2C[C@H](C1)c1ccc([N+](=O)[O-])c(=O)n1C2
Activity (Mus musculus): inactive | IC50 (Dipeptidyl peptidase 4): Not Active

CC1(C)[C@H]2CC[C@]1(C)[C@@H](O)[C@H]2NCC(=O)N1CCC[C@H]1C#N (stereo in doubt)
Activity (Mus musculus): Active

N#C[C@@H]1CCCN1C(=O)CN1C[C@H]2C[C@H](C1)c1cccc(=O)n1C2
Activity (Mus musculus): inactive | IC50 (Dipeptidyl peptidase 4): Not Active

CC12CCC([C@H](NCC(=O)N3CCC[C@H]3C#N)C1=O)C2(C)C (single isomer, unassigned)
Activity (Mus musculus): Active

N#C[C@@H]1CCCN1C(=O)CNC12CC3CC(CC(O)(C3)C1)C2
Activity (Mus musculus): Active

N#C[C@@H]1CCCN1C(=O)CN1C[C@H]2C[C@H](C1)c1c(Cl)ccc(=O)n1C2
Activity (Mus musculus): inactive | IC50 (Dipeptidyl peptidase 4): Not Active

N#C[C@@H]1CCCN1C(=O)CN1C[C@H]2C[C@H](C1)c1c(Cl)cc(Cl)c(=O)n1C2
Activity (Mus musculus): inactive | IC50 (Dipeptidyl peptidase 4): Not Active

CC1(C)[C@@H]2CC[C@@]1(C)[C@H](NCC(=O)N1CCC[C@H]1C#N)C2
Activity (Mus musculus): Active

N#C[C@@H]1CCCN1C(=O)CN1C[C@H]2C[C@H](C1)c1c(Br)cc(Br)c(=O)n1C2
Activity (Mus musculus): inactive | IC50 (Dipeptidyl peptidase 4): Not Active
